Results reported in ChEMBL document CHEMBL1150133, “New saponins from the starfish Certonardoa semiregularis” (J Nat Prod, 2002).
Values after ≈ are worked out from the molar mass of the structure shown.

Legend:
[1] = Cytotoxicity against human MT4 cells after 5 days by MTT assay; assay type: cell-based
Summary of the method: (§1)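 MT-4 cells (RPMI 1640/10% FBS), HIV-infected or mock-infected, were plated with 2× concentrated test samples and kept 5 days at 37 °C. Cells were inspected microscopically, then MTT was added for 1 h, dissolved in acidified 2-propanol, and read at 540 nm (690 nm reference). EC50 (50% protection) came from infected wells and CC50 (50% viability loss) from mock-infected wells.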

[2] = test system: Human immunodeficiency virus 1; experiment: Antiviral activity against HIV1 3B infected in human MT4 cells assessed as inhibition of virus-induced cytopathic effect after 5 days by MTT assay; assay type: functional, organism-based; conditions: Human immunodeficiency virus 1, 3B, MT4, 120 h; summary of the method: as §1
[3] = test system: Human immunodeficiency virus 2; experiment: Antiviral activity against HIV2 ROD infected in human MT4 cells assessed as inhibition of virus-induced cytopathic effect after 5 days by MTT assay; assay type: functional, organism-based; conditions: Human immunodeficiency virus 2, ROD, MT4, 120 h; summary of the method: as §1
[4] = Cytotoxicity against african green monkey Vero cells after 3 days by MTT assay; assay type: cell-based; conditions: chlorocebus sabaeus
Summary of the method: (§2)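 Confluent Vero cells were infected at 100 CCID50 per well, or mock-infected, with 1 h adsorption at 37 °C. Compound in DMEM/2% FBS was added in duplicate per concentration, followed by 3 days at 37 °C. Viability was read by MTT, and EC50 for CPE inhibition and CC50 for cytocidal effect were calculated.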

Human alphaherpesvirus 1 = experiment: Antiviral activity against HSV1 F infected in african green monkey Vero cells assessed as inhibition of virus-induced cytopathic effect after 3 days by MTT assay; assay type: functional, organism-based; conditions: Human alphaherpesvirus 1, F, 72 h; summary of the method: as §2
Human alphaherpesvirus 2 = experiment: Antiviral activity against HSV2 MS infected in african green monkey Vero cells assessed as inhibition of virus-induced cytopathic effect after 3 days by MTT assay; assay type: functional, organism-based; conditions: Human alphaherpesvirus 2, MS, 72 h; summary of the method: as §2
[5] = Cytotoxicity against human HeLa cells after 2 days by MTT assay; assay type: cell-based
Summary of the method: (§3)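 In HeLa cells, virus-induced CPE inhibition was run with infected or mock-infected wells, 30 min virus adsorption, and compound in DMEM/2% FBS in duplicate per concentration. After 2 days at 37 °C, MTT read-out gave EC50 from infected wells and CC50 from mock-infected wells.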

Coxsackievirus B3 = experiment: Antiviral activity against Coxsackievirus B3 Nancy infected in human HeLa assessed as inhibition of virus-induced cytopathic effect after 2 days by MTT assay; assay type: functional, organism-based; conditions: Enterovirus B, 48 h; summary of the method: as §3
[6] = test system: Encephalomyocarditis virus; experiment: Antiviral activity against Encephalomyocarditis virus EMC infected in human HeLa assessed as inhibition of virus-induced cytopathic effect after 2 days by MTT assay; assay type: functional, organism-based; conditions: Cardiovirus A, 48 h; summary of the method: as §3
[7] = test system: Vesicular stomatitis Indiana virus; experiment: Antiviral activity against Vesicular stomatitis Indiana virus infected in human HeLa assessed as inhibition of virus-induced cytopathic effect after 2 days by MTT assay; assay type: functional, organism-based; conditions: 48 h
Summary of the method: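 CPE-inhibition assay with VSV strain Indiana (stock grown in HeLa cells) on confluent HeLa cells (DMEM/5% FBS, gentamycin) in 96-well plates. Infection at 100 CCID50 per well with 30 min adsorption at 37 °C, then the compound in DMEM/2% FBS, duplicate wells per concentration, 2 days at 37 °C. Viability read by MTT; EC50 is the concentration giving 50% protection. Mock-infected wells gave CC50.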

SMILES | CC50 at 120 h [1] | EC50 [2] | EC50 [3] | CC50 at 72 h [4] | EC50 (Human alphaherpesvirus 1) | EC50 (Human alphaherpesvirus 2) | CC50 at 48 h [5] | EC50 (Coxsackievirus B3) | EC50 [6] | EC50 [7]
C=C(CC[C@@H](C)[C@H]1C[C@@H](O)[C@@H]2[C@]1(C)CC[C@@H]1[C@@]3(C)CC[C@H](O)[C@H](O)[C@@H]3[C@@H](O)C[C@]12O)C(C)CO[C@@H]1OC[C@@H](O)[C@H](O)[C@H]1O[C@@H]1OC[C@@H](O)[C@H](O)[C@H]1OC (some centres undefined) [ACODONTASTEROSIDE G] | 42.5 µg/mL (≈ 56 µM) | > 42.5 µg/mL | > 42.5 µg/mL | > 100 µg/mL | 86.1 µg/mL (≈ 113 µM) | 94.5 µg/mL (≈ 125 µM) | 51.5 µg/mL (≈ 67.9 µM) | > 51.5 µg/mL | > 51.5 µg/mL | > 51.5 µg/mL
Nc1nc2c(ncn2COCCO)c(=O)[nH]1 [ACYCLOVIR] |  |  |  | > 10 µg/mL | 0.8 µg/mL (≈ 3.55 µM) | 2.4 µg/mL (≈ 10.7 µM) |  |  |  | 
C=C(CC[C@@H](C)[C@H]1C[C@@H](O)[C@@H]2[C@]1(C)CC[C@@H]1[C@@]3(C)CC[C@H](O)[C@H](O)[C@@H]3[C@@H](O)C[C@]12O)C(C)CO[C@@H]1OC[C@@H](O)[C@H](OS(=O)(=O)[O-])[C@H]1O[C@@H]1OC[C@@H](O)[C@H](O)[C@H]1OC.[Na+] (some centres undefined) [CERTONARDOSIDE A] | 6.8 µg/mL | > 6.8 µg/mL | > 6.8 µg/mL | > 100 µg/mL | > 100 µg/mL | > 100 µg/mL | > 100 µg/mL | > 100 µg/mL | > 100 µg/mL | > 100 µg/mL
C=C(CC[C@@H](C)[C@H]1C[C@@H](O)[C@@H]2[C@]1(C)CC[C@@H]1[C@@]3(C)CC[C@H](O)C[C@@H]3[C@@H](O)C[C@]12O)C(C)CO[C@@H]1OC[C@@H](O)[C@H](OS(=O)(=O)[O-])[C@H]1O[C@@H]1OC[C@@H](O)[C@H](O)[C@H]1OC.[Na+] (some centres undefined) [CERTONARDOSIDE C] | 1.4 µg/mL | > 1.4 µg/mL | > 1.4 µg/mL | 97.5 µg/mL | > 97.5 µg/mL | > 97.5 µg/mL | > 100 µg/mL | > 100 µg/mL | > 100 µg/mL | > 100 µg/mL
CO[C@H]1[C@H](O[C@H]2[C@H](OC[C@@H](C)[C@H](C)/C=C/[C@@H](C)[C@H]3C[C@@H](O)[C@@H]4[C@]3(C)CC[C@@H]3[C@@]5(C)CC[C@H](O)[C@H](O)[C@@H]5[C@@H](O)C[C@]34O)OC[C@@H](O)[C@@H]2OS(=O)(=O)[O-])OC[C@@H](O)[C@@H]1O.[Na+] [CERTONARDOSIDE D] | > 100 µg/mL | > 100 µg/mL | > 100 µg/mL | 79.9 µg/mL | > 79.9 µg/mL | > 79.9 µg/mL | > 100 µg/mL | > 100 µg/mL | > 100 µg/mL | > 100 µg/mL
CO[C@H]1[C@H](O[C@H]2[C@H](O[C@@H](CC[C@@H](C)[C@H]3C[C@@H](O)[C@@H]4[C@]3(C)CC[C@@H]3[C@@]5(C)CC[C@H](O)[C@H](O)[C@@H]5[C@@H](O)C[C@]34O)C(C)C)O[C@H](CO)[C@@H]2O)OC[C@@H](OC)[C@@H]1O [CERTONARDOSIDE F] | 39.7 µg/mL (≈ 52.2 µM) | > 39.7 µg/mL | > 39.7 µg/mL | > 100 µg/mL | > 100 µg/mL | > 100 µg/mL | 64.8 µg/mL (≈ 85.2 µM) | > 64.8 µg/mL | > 64.8 µg/mL | > 64.8 µg/mL
CO[C@H]1[C@H](O[C@H]2[C@H](O[C@@H](CC[C@@H](C)[C@H]3C[C@@H](O)[C@@H]4[C@]3(C)CC[C@@H]3[C@@]5(C)CC[C@H](O)[C@H](O)[C@@H]5[C@@H](OS(=O)(=O)[O-])C[C@]34O)C(C)C)O[C@H](CO)[C@@H]2O)OC[C@@H](OC)[C@@H]1O.[Na+] [CERTONARDOSIDE G] | > 100 µg/mL | > 100 µg/mL | > 100 µg/mL | > 100 µg/mL | > 100 µg/mL | > 100 µg/mL | > 100 µg/mL | > 100 µg/mL | > 100 µg/mL | > 100 µg/mL
CO[C@H]1[C@H](O[C@H]2[C@H](O[C@@H](CC[C@@H](C)[C@H]3C[C@@H](O)[C@H]4[C@@H]5C[C@H](O)[C@H]6[C@@H](O)[C@@H](O)CC[C@]6(C)[C@H]5CC[C@@]43C)C(C)C)O[C@H](CO)[C@@H]2O)OC[C@@H](OC)[C@@H]1O [CERTONARDOSIDE I] | 42.5 µg/mL (≈ 57.1 µM) | > 42.5 µg/mL | > 42.5 µg/mL | > 100 µg/mL | > 100 µg/mL | > 100 µg/mL | 59.9 µg/mL (≈ 80.4 µM) | > 59.9 µg/mL | > 59.9 µg/mL | > 59.9 µg/mL
CO[C@@H]1CO[C@@H](OCC[C@@H](CC[C@@H](C)[C@H]2[C@@H](O)[C@@H](O)[C@@H]3[C@]2(C)CC[C@@H]2[C@@]4(C)CC[C@H](O)[C@H](O)[C@@H]4[C@@H](OS(=O)(=O)[O-])C[C@]23O)C(C)C)[C@H](O)[C@H]1O.[Na+] [CERTONARDOSIDE J] | 67.4 µg/mL | > 67.4 µg/mL | > 67.4 µg/mL | > 100 µg/mL | 81.1 µg/mL | 82.3 µg/mL | 58.8 µg/mL | > 58.8 µg/mL | > 58.8 µg/mL | > 58.8 µg/mL
CO[C@@H]1CO[C@@H](OCC[C@@H](CC[C@@H](C)[C@H]2[C@@H](O)[C@@H](O)[C@H]3[C@@H]4C[C@H](OS(=O)(=O)[O-])[C@H]5[C@@H](O)[C@@H](O)CC[C@]5(C)[C@H]4CC[C@]23C)C(C)C)[C@H](O)[C@H]1O.[Na+] [CERTONARDOSIDE K] | > 100 µg/mL | > 100 µg/mL | > 100 µg/mL | > 100 µg/mL | 97.8 µg/mL | 82.1 µg/mL | 57.9 µg/mL | > 57.9 µg/mL | > 57.9 µg/mL | > 57.9 µg/mL
Nc1ccn([C@@H]2O[C@H](CO)[C@@H](O)[C@@H]2O)c(=O)n1 [CYTARABINE] |  |  |  | 4.8 µg/mL (≈ 19.7 µM) | 1.6 µg/mL (≈ 6.58 µM) | 3 µg/mL (≈ 12.3 µM) |  |  |  | 
O=c1[nH]cnc2c1ncn2[C@H]1CC[C@@H](CO)O1 [DIDANOSINE] | > 100 µg/mL | 2.1 µg/mL (≈ 8.89 µM) | 11 µg/mL (≈ 46.6 µM) |  |  |  |  |  |  | 
NC(=O)c1ncn([C@@H]2O[C@H](CO)[C@@H](O)[C@H]2O)n1 [RIBAVIRIN] |  |  |  |  |  |  | 300 µg/mL (≈ 1230 µM) | 236 µg/mL (≈ 968 µM) | 27.2 µg/mL (≈ 111 µM) | 13.7 µg/mL (≈ 56.1 µM)
Nc1ccn([C@H]2CC[C@@H](CO)O2)c(=O)n1 [ZALCITABINE] | 11 µg/mL (≈ 52.1 µM) | 0.1 µg/mL (≈ 0.473 µM) | 0.1 µg/mL (≈ 0.473 µM) |  |  |  |  |  |  | 
Cc1cn([C@H]2C[C@H](N=[N+]=[N-])[C@@H](CO)O2)c(=O)[nH]c1=O [ZIDOVUDINE] | 1.9 µg/mL (≈ 7.11 µM) | 0.001 µg/mL (≈ 0.00374 µM) | 0.007 µg/mL (≈ 0.0262 µM) |  |  |  |  |  |  | 
